This is a sample that favours compounds with a hit; in the whole collection about 1.9% have one here.
PglD inh: C. jejuni PglD acetyltransferase inhibitors, primary screen, biochemical, DTNB colorimetric, single point; UDP-N-acetylbacillosamine N-acetyltransferase PglD (Campylobacter jejuni); purified PglD enzyme, DTNB colorimetric CoA detection; inhibition, % at 12.5 µM; 0.098% of 360,000 active; in the data active means inhibition above about 16%, passing the limit was not always enough
Cneo AK release: Cryptococcus neoformans cell lysis inducers, primary screen, AK release luminescence, single concentration | C. neoformans lysis, adenylate kinase release luminescence, 4 h; normalised: neutral wells 0, clomiphene wells 100 | lysis activity, % at 15 µM | 0.2% of 360,000 active | AID 651654, 2012;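 active means mean lysis activity across replicates of at least 80%, whatever share of replicates individually reach that level; inactive means mean lysis activity below 80%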
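Schedule: static 4 h at 37 °C with compound, 1 h detection; system: C. neoformans cells; benchmarks: Clomiphene as positive control; buffer or medium: fresh YPD medium; measure: luminescence rise reflecting yeast cell lysis; measured by: luminescent adenylate kinase detection reagent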
rRNA inh HTS: reduced GFP signal of wild-type E. coli, primary screen, bacterial rRNA inhibitor project, GFP/RFP fluorescence, OD600, single point | E. coli WT GFP vs humanized-ribosome RFP mutants, 24 h; stronger effect = lower value; DMSO median 0, no signal -100 | GFP signal change (wild-type ribosome), % (test concentration not listed) | 1.6% of 350,000 active | AID 720706, 2013;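 active means significant combined selectivity score with lowered wild-type GFP, culture density cut under 30%, mutant RFP and density less affected; inactive means any of these conditions unmet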
RAD54 inh: inhibitors of human RAD54 branch migration, primary screen, biochemical, fluorescence, single point; 0.14% of 360,000 active; AID 602329, 2012; RAD54 Holliday junction branch migration, FAM/BHQ fluorescence; inhibition, % at 10.4 µM;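 active means mean normalized replicate activity at least 40 and at least half of replicates scoring 40 or more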;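 further: inhibitors cause a drop in the FAM fluorescence signal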
RAD52 inh: RAD52 DNA annealing inhibitors, primary screen, biochemical, FRET, single point, set 2 | 0.46% of 360,000 active | DNA repair protein RAD52 homolog (Homo sapiens), P43351 | inhibition, % at 18.7 µM | AID 651710, 2012 | recombinant RAD52 DNA annealing, FRET fluorescence;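 active means every replicate showing at least 50% inhibition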
Target sequence (P43351 whole entry, looked up): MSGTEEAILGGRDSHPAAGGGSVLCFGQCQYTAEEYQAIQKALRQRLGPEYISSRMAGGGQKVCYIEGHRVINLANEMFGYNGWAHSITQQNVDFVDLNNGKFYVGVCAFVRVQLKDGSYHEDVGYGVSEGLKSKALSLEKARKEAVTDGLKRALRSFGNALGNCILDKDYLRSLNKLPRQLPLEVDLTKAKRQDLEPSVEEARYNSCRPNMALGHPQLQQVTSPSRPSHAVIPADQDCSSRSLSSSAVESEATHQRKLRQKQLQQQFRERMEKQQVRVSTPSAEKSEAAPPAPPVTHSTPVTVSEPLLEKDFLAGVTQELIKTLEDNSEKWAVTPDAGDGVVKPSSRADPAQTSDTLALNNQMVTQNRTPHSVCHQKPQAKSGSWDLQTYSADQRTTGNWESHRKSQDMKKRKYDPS
Of the large screens only hits and unclear results are named; the others gave an inactive call; ! = not active in a repeat.

O=C(NCCCN1CCOCC1)c1ccc(/C=C2\Oc3ccccc3N(Cc3ccccc3F)C2=O)cc1	none
COc1ccc(Br)c(C(=O)OCC(=O)N2CCC(Cc3ccccc3)CC2)c1	rRNA inh HTS -35.3
CCC(=O)N1CC(=O)N2[C@@H](CO)[C@@H](c3ccc(C#CC4CCCCC4)cc3)[C@@H]2C1	none (no result: PglD inh, Cneo AK release, RAD54 inh)
CN(C)C(=O)c1ccc(N=Nc2c(O)c3ccccc3[nH]c2=O)cc1	rRNA inh HTS -21
Cc1ccc2ncnc(Nc3ccc(C)c(C)c3)c2c1	rRNA inh HTS -27
COc1ccc([C@H]2CC(=O)C=C(c3ccc4c(c3)OCCO4)C2)cc1	rRNA inh HTS -21
O=C(OCc1ccccc1)/C(=C/c1cccc(Br)c1)NC(=O)c1ccco1	rRNA inh HTS -29.2
Cc1noc(C)c1S(=O)(=O)Nc1ccc2c(c1)C(=O)N([C@H](C)CO)C[C@H](C)[C@@H](CN(C)S(=O)(=O)c1ccc(F)cc1)OCCCC[C@@H](C)O2	RAD52 inh 76
Cc1ccc(C)c(C(=O)COC(=O)C(C)N2C(=O)C3C4CCC(C4)C3C2=O)c1 (configuration not stated)	rRNA inh HTS -29
C[C@H]1CN([C@@H](C)CO)C(=O)c2cc(/C=C/c3ccccc3)cnc2O[C@@H]1CN(C)S(C)(=O)=O	none
CC(C)CC#Cc1cnc2c(c1)C(=O)N([C@H](C)CO)C[C@@H](C)[C@H](CN(C)Cc1ccccc1C(=O)O)O2	none
Nc1nc(SCC(=O)Nc2cccc(Oc3ccccc3)c2)n[nH]1	rRNA inh HTS -23.9 (no result: PglD inh, Cneo AK release, RAD54 inh)
CCCC(=O)N1CCN(c2ccc(NC(=O)c3ccc([N+](=O)[O-])o3)cc2Cl)CC1	rRNA inh HTS -39 (no result: PglD inh, Cneo AK release, RAD54 inh)
Cc1ccc(Cl)cc1N1CCN(C(=O)Cc2c(C(=O)O)[nH]c3ccccc23)CC1	rRNA inh HTS -30
CC(=O)NN1C(=O)c2ccc3c4c(ccc(c24)C1=O)C(=O)N(NC(C)=O)C3=O	rRNA inh HTS -21.6
C[C@@H]1CN([C@@H](C)CO)C(=O)Cc2cc(NS(=O)(=O)c3ccc(Cl)cc3)ccc2O[C@@H]1CN(C)C(=O)Nc1ccc(F)cc1	none
O=c1oc(=S)oc2c1[C@H](c1ccc(Cl)cc1)O[C@H](C1CC1)C2	rRNA inh HTS -42.5 (no result: PglD inh, Cneo AK release, RAD54 inh)
O=C(C1CCCO1)N1CCN(C(=S)Nc2ccc(F)c(Cl)c2)CC1 (configuration not stated)	rRNA inh HTS -29
CCNC(=O)C[C@H]1CC[C@@H]2[C@@H](COc3ccc(NC(=O)C4CCOCC4)cc3C(=O)N2C)O1	none
O=C([C@@H]1[C@@H](CO)[C@@H]2Cn3c(cccc3=O)[C@@H]2N1CC1CCCCC1)N1CCOCC1	none (no result: PglD inh, Cneo AK release, RAD54 inh)
CCCC#Cc1ccc([C@H]2[C@@H](CO)N3C(=O)CN(C(=O)Nc4ccccc4F)C[C@H]23)cc1	none (no result: PglD inh, Cneo AK release, RAD54 inh)
COc1ccc(Nc2nc(N)nc(CSC(=S)N3CCCCC3C)n2)cc1 (configuration not stated)	rRNA inh HTS -22 (no result: PglD inh, Cneo AK release, RAD54 inh)
COc1ccc(Cc2c(-c3ccc(C)cc3)nc3c(C)cc(Br)cn23)c(C)c1	none
O=C(Nc1ccc(C(F)(F)F)cc1)N1C[C@@H]2N[C@H](C1)C2c1ccc(/C=C/c2ccccc2)cc1 (some centres not stated)	RAD52 inh 65 (no result: PglD inh, Cneo AK release, RAD54 inh)
N#Cc1nc(-c2ccccc2F)oc1NCc1cccc2c1OCO2	rRNA inh HTS -29
O=C(/C=C/c1ccccc1Cl)N(Cc1cccs1)C1CCS(=O)(=O)C1 (configuration not stated)	rRNA inh HTS -34.9
CC(C)CC#Cc1ccc([C@H]2[C@@H](CO)N3C(=O)CN(S(C)(=O)=O)C[C@H]23)cc1	none (no result: PglD inh, Cneo AK release, RAD54 inh, RAD52 inh)
COc1ccc(-c2cn(-c3ccc(OC)cc3)c3[n+]2-c2ccccc2CC3)cc1	none (no result: PglD inh, Cneo AK release, RAD54 inh)
Cc1oc(-c2ccc(Cl)cc2)nc1CN1CCCC(C(=O)NCc2cccnc2)C1 (configuration not stated)	none (no result: rRNA inh HTS, RAD52 inh)
CCCC(NC(=O)CCc1c(C)c2cc3c(-c4ccccc4)coc3cc2oc1=O)C(=O)O (configuration not stated)	rRNA inh HTS -34
COc1ccc2c3c(n(C)c2c1)[C@@H](CO)NCC31CCN(S(=O)(=O)c2ccc(C)cc2)CC1	none (no result: PglD inh, Cneo AK release, RAD54 inh, RAD52 inh)
O=C(NNC(=O)c1cccc2ccccc12)c1cccc(Br)c1	rRNA inh HTS -22
CNC[C@@H]1Oc2ccc(NC(=O)NC(C)C)cc2C(=O)N(C)C[C@H]1C	none (no result: PglD inh, Cneo AK release, RAD54 inh, RAD52 inh)
O=C(NCCCN1CCOCC1)c1cc2c([nH]c3ccccc32)c(-c2cccc(Br)c2)n1	none (no result: rRNA inh HTS)
CO[C@@H]1CN(C)C(=O)c2ccc(NC(C)=O)cc2OC[C@@H](C)N(C(=O)c2ccccn2)C[C@H]1C	Cneo AK release 95, RAD54 inh inconclusive
CC(=O)Nc1ccc2c(c1)C(=O)c1ccccc1C2=O	none (no result: rRNA inh HTS, RAD52 inh)
COc1ccc2c3c(n(C)c2c1)[C@@H](CO)NCC31CN(CC2CCOCC2)C1	RAD52 inh 75 (no result: PglD inh, Cneo AK release, RAD54 inh)
CN1C(=O)N[C@@H]2c3ccccc3O[C@@]1(C)[C@@H]2COC(=O)c1ccc([N+](=O)[O-])cc1	none (no result: PglD inh, rRNA inh HTS, RAD54 inh)
C[C@H](O)C#Cc1ccc2c(c1)O[C@H](CN(C)C(=O)CN(C)C)[C@H](C)CN([C@H](C)CO)S2(=O)=O	none (no result: PglD inh, Cneo AK release, RAD54 inh)
O=C(C[C@@H]1CC[C@H](NC(=O)Cc2ccccn2)[C@@H](CO)O1)NCCc1ccccc1	Cneo AK release 95
CCOC(=O)C1C(=O)C=C(c2cccs2)CC1c1ccccc1 (configuration not stated)	rRNA inh HTS -28.4 (no result: PglD inh, Cneo AK release, RAD54 inh)
Fc1cccc(COc2ccccc2C(=S)N2CCCC2)c1	rRNA inh HTS -30
CSc1cccc(NC(=O)CSc2nc3ccccc3o2)c1	rRNA inh HTS -25
COc1cccc(NC(=S)N(Cc2ccc(Cl)cc2)Cc2ccc(C(=O)O)cc2)c1	rRNA inh HTS -32 (no result: PglD inh, Cneo AK release, RAD54 inh)
O=C(OCc1c(-c2ccccc2)ncc2ccccc12)c1ccc(Br)cc1	none
Cc1cc(O)cc2c(=O)c3ccccc3sc12	none (no result: PglD inh, Cneo AK release, RAD54 inh)
CCc1ccc2nc(N(CCCN(C)C)C(=O)c3ccc(S(=O)(=O)N4CCCC4)cc3)sc2c1	none
CC(C)(C)c1cc(C(c2cccnc2)N2CCN(CCO)CC2)cc(C(C)(C)C)c1O (configuration not stated)	rRNA inh HTS -30
CCN1/C(=C/c2ccc3ccccc3[n+]2CC)C=Cc2ccccc21	RAD54 inh 70.7 (no result: rRNA inh HTS, RAD52 inh)
Cc1oc(-c2ccc(-c3ccccc3)cc2)nc1CN(C)C1CCOC1 (configuration not stated)	rRNA inh HTS -23
COc1cccc(NC(=O)N2C[C@H](O)COC[C@H]3O[C@@H](CC(=O)NCc4ccccc4F)CC[C@@H]32)c1	Cneo AK release 119
CCC(=O)Nc1ccc2c(c1)OC[C@@H](C)N(C(=O)NC1CCCCC1)C[C@@H](C)[C@H](OC)CN(C)C2=O	none
C#CCOCCOCCOCCNc1nc(N2CCN(C(=O)C(Cc3ccc(O)cc3)n3cc(C(N)C(C)CC)nn3)CC2)nc(N2CCN(C(=O)C(Cc3ccc(O)cc3)n3cc(C(N)C(C)CC)nn3)CC2)n1 (configuration not stated)	none

Screening results (PubChem BioAssay)
